Measured values: paper PMC7218746 (Biomacromolecules, 2020)
Ends that are not written are not given here.

Legend:
[1] = Determination of cloud points of polymers; format: physicochemical; settings: in PBS; refers to Table 1
Dynamic light scattering = format: physicochemical; settings: DLS, 1 mg·mL–1 in PBS pH 7.4, 37 °C, 173° angle; micelles as prepared
[2] = tested on: Metalloprotease (type IV) collagenase from C. histolyticume; assay: Kinetics of Pep-NC cleavage by collagenase; format: in vitro ADME; settings: GPC; for change of molecular weight after incubation with collagenase: collagenase 30 units·mL–1, 24 h
Outline: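 Polymer at 5 mg·mL–1 in PBS pH 7.4 with 0.9 mM CaCl2 and 0.02% NaN3, held 3 h at 4 °C, then 37 °C. l-Pep-NC incubated with or without type IV collagenase (0.5 units·mL–1); d-Pep-NC with 30 units·mL–1 for 24 h. Timed l-Pep-NC aliquots quenched 1 h with 0.1 M EDTA, dialysed, lyophilised. Mn by GPC (DMF/10 mM LiCl, 65 °C, RI detection, PEG standards).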

[3] = 37 °C, 5 mg·mL–1 polymer in PBS pH 7.4 with 0.9 mM CaCl2

Sequence	LCST [1] [°C]	Z-average diameter (Dynamic light scattering) [nm]	change of molecular weight in the absence of the enzyme ([2]; 24 h, 37 °C, PBS pH 7.4)	time for cleavage of the peptide block ([2]; collagenase 0.5 units·mL–1, 37 °C, 5 mg·mL–1 polymer in PBS pH 7.4 with 0.9 mM CaCl2) [min]	change of molecular weight after incubation with collagenase [2, 3]
KGPQGIFGQK [Pep-NC, P(NIPAM-co-HPMA-Cys)-PEG-peptide-PEG-P(NIPAM-co-HPMA-Cys)]	~31	87 ± 1			
KGPQGIFGQK [L-Pep-NC, P(NIPAM-co-HPMA-Cys)-PEG-peptide-PEG-P(NIPAM-co-HPMA-Cys)]			No change in the molecular weight	160	reduced to half its original molecular weight
KGPQGIFGQK [D-Pep-NC, (NIPAM-co-HPMA-Cys)-PEG-D-Peptide-PEG-P(NIPAM-co-HPMA-Cys)]					did not change
